Here are results for one molecule from PubChem BioAssay AID504412 (Broad Institute, 2011).

The assay in a line: cytochrome c release from CHL-1 A1-2A-BIM mitochondria, confirmation, orthogonal assay for A1 inhibitor project, biochemical, isolated mitochondria, cytochrome c ELISA, dry powder (AID 504412). Conditions: stronger effect = higher value. In short, it runs like this: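 Assay system: A1-2A-BIM CHL-1 cell mitochondria; Buffer or medium: trehalose AT buffer, pH 7.7, 80 mM KCl; Incubation: compound treatment 30 min, 30 °C; Signal: cytochrome c ELISA, A450 with 540 nm correction; Controls: DMSO low, DMSO with tBid high; Evaluation: cytochrome c freed from mitochondria into supernatant.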
For orientation: In an ELISA, binding on a coated surface is turned into a signal by an enzyme label.

Calls of active or inactive are those of the source.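 How the source made its calls: active means activation of at least 10% at the 50 µM dose, scaled between neutral and positive controls; inactive means the rest.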

With `Cn1c(=O)c([N+](=O)[O-])c(Cl)c2ccccc21`, the activation runs as follows: (at 50 µM) 25.6% (active); (cytochrome c release, at 10 µM) 10.1%.
